According to publication PMC8640676 (Journal of Pesticide Science, 2021):

What was measured:
[1] = system: cryopreserved primary hepatocytes of SD rats; assay: Hepatocyte uptake assay; format: in vitro ADME, rat; conditions: rats vs humans
[2] = target: T1, protoporphyrinogen oxidase (PPO) (Homo sapiens, UniProt P50336); assay: PPO-inhibition assay, human liver mitochondrial fraction; format: biochemical
T1 sequence (P50336 1-477): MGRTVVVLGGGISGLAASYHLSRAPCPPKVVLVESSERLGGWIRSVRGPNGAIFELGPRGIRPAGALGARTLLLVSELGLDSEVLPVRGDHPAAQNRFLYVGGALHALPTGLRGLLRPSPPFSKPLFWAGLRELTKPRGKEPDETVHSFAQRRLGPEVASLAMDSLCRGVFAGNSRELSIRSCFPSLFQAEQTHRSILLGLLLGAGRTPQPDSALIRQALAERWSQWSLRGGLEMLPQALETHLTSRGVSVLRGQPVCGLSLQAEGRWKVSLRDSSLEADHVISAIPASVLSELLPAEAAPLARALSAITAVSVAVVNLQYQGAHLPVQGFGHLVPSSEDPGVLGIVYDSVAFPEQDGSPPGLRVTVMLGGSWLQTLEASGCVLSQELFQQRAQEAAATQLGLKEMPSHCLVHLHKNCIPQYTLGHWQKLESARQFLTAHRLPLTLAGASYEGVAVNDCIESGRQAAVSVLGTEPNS
Outline: (§1)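 Liver mitochondria came from pooled SD rats and humans, or were freshly kit-isolated from Crl:CD1 mice and TOYO beagles. They were used at 0.2 mg protein/mL in 100 mM Tris-HCl pH 7.5 with 0.1% Triton-X, 1 mM EDTA and 40 mM ascorbate, preincubated 10 min at 37°C, then given 0.5 µM protoporphyrinogen IX. PPIX fluorescence (ex 410/em 630 nm) was read for 60 min at 37°C. Heat-killed mitochondria gave the background, and IC50 came from 4-parameter fits over 3 runs.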

[3] = Toxicokinetics in plasma, dog 90-day study; format: in vivo; conditions: for Cmax: beagle, dog, plasma, po
[4] = In vitro metabolism study in liver microsomes; format: in vitro ADME; conditions: human liver microsomes, [14C]epyrifenacil 10 µM
[5] = Toxicokinetics in plasma, mouse 90-day study; format: in vivo; conditions: mouse, plasma, po
[6] = target: T2, protoporphyrinogen oxidase (PPO) (Canis lupus familiaris, UniProt A0A8I3Q7Z3); assay: PPO-inhibition assay, dog liver mitochondrial fraction; format: biochemical
T2 sequence (A0A8I3Q7Z3 1-480): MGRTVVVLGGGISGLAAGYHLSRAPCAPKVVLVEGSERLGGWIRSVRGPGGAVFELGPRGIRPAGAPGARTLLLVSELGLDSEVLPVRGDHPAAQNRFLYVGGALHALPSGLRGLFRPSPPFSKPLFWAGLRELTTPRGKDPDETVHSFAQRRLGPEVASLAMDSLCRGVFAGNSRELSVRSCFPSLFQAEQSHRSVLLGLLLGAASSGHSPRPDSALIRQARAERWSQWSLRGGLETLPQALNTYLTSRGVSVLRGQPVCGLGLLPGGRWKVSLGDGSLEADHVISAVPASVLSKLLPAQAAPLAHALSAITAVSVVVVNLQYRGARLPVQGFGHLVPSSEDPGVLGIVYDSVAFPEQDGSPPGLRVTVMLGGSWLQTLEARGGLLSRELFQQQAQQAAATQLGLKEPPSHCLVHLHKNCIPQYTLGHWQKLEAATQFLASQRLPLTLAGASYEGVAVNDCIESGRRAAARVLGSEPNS
Outline: as §1

[7] = target: T3, protoporphyrinogen oxidase (PPO) (Mus musculus, UniProt P51175); assay: PPO-inhibition assay, mouse liver mitochondrial fraction; format: biochemical
T3 sequence (P51175 1-477): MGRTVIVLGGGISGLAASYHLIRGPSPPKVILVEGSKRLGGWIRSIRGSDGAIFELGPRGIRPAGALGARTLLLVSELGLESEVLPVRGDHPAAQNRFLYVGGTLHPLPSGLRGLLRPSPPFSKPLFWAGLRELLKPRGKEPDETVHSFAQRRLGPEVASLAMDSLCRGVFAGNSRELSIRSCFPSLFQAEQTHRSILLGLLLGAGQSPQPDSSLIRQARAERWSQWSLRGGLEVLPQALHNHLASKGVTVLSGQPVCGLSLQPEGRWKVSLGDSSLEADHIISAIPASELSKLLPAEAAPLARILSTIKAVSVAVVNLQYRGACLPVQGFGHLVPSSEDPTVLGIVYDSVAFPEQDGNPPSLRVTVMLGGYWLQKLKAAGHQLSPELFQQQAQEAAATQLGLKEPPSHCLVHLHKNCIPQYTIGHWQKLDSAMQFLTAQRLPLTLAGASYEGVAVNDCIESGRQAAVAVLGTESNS
Outline: as §1

[8] = In vitro metabolism study in liver microsomes; format: in vitro ADME; conditions: mouse liver microsomes, [14C]epyrifenacil 10 µM
[9] = In vitro metabolism study in liver microsomes; format: in vitro ADME; conditions: rat liver microsomes, [14C]epyrifenacil 10 µM
[10] = system: cryopreserved primary hepatocytes of humans; assay: Hepatocyte uptake assay; format: in vitro ADME; conditions: human hepatocytes (both genders), 5 µM, 37°C minus 4°C
[11] = target: T4, protoporphyrinogen oxidase (PPO) (Rattus norvegicus, UniProt D3ZVN7); assay: PPO-inhibition assay, rat liver mitochondrial fraction; format: biochemical
T4 sequence (D3ZVN7 1-488): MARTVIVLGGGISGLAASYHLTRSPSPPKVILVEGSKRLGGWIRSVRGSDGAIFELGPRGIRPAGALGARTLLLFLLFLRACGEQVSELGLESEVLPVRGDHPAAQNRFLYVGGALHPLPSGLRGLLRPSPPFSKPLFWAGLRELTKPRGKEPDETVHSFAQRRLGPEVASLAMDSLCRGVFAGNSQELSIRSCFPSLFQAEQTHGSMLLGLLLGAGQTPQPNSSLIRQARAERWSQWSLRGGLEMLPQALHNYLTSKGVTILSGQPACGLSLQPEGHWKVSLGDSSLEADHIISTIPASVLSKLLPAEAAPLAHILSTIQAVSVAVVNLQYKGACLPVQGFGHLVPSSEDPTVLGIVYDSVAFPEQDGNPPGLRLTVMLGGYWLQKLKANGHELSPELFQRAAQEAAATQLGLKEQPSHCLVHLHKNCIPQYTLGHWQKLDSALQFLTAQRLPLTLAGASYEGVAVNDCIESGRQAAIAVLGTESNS
Outline: as §1

[12] = female, Crl:CD1(ICR), 4.1 mg/kg bw/day

Q: Which “Hepatocyte uptake, times greater in rats than in humans” value [1] does the source give for `Cn1c(C(F)(F)F)cc(=O)n(-c2cc(Oc3cccnc3OCC(=O)O)c(Cl)cc2F)c1=O` [S-3100-CA, (3-{2-chloro-4-fluoro-5-[1,2,3,6-tetrahydro-3-methyl-2,6-dioxo-4-(trifluoromethyl)pyrimidin-1-yl]phenoxy}pyridin-2-yloxy)acetic acid] here?
A: 2 times

Q: What about the IC50 [2] of the same molecule?
A: 12.5 ± 2.08 nM

Q: And the “AUC0–24 of S-3100-CA at NOAEL, fold change vs. corresponding mouse value” ([3]; female dogs vs female mice)?
A: 23 fold

Q: What about the “Cmax of S-3100-CA at NOAEL, fold change vs. corresponding mouse value” ([3]; female dogs vs female mice) of the same molecule?
A: 42 fold

Q: What about the Cmax ([3]; female, 300 mg/kg bw/day) of the same molecule?
A: 5650 ng/mL

Q: What about the Cmax ([3]; female, 300 mg/kg/day) of the same molecule?
A: 5650 ng/mL

Q: What about the “Cmax of S-3100-CA at NOAEL, fold change vs. corresponding mouse value” ([3]; male dogs vs male mice) of the same molecule?
A: 74 fold

Q: And the Cmax ([3]; male, 100 mg/kg bw/day)?
A: 947 ng/mL

Q: What about the Cmax ([3]; male, 100 mg/kg/day) of the same molecule?
A: 947 ng/mL

Q: What about the “S-3100-CA detected as major metabolite, share of the applied radioactivity” value (shortened to “S-3100-CA detected as major metabolite”) [4] of the same molecule?
A: no less than 80%

Q: What about the AUC(0-t) [5, 12] of the same molecule?
A: 2240 ng·h/mL

Q: What about the Cmax [5, 12] of the same molecule?
A: 135 ng/mL

Q: What about the AUC(0-t) ([5]; female, 5 ppm in diet) of the same molecule?
A: 403 ng·h/mL

Q: What about the Cmax ([5]; female, 5 ppm in diet) of the same molecule?
A: 22.7 ng/mL

Q: And the AUC(0-t) ([5]; female, 25 ppm in diet)?
A: 2240 ng·h/mL

Q: What about the Cmax ([5]; female, 25 ppm in diet) of the same molecule?
A: 135 ng/mL

Q: What about the AUC(0-t) ([5]; female, 100 ppm in diet) of the same molecule?
A: 14800 ng·h/mL

Q: What about the Cmax ([5]; female, 100 ppm in diet) of the same molecule?
A: 860 ng/mL

Q: And the Cmax ([5]; male, Crl:CD1(ICR), 0.7 mg/kg bw/day)?
A: 12.8 ng/mL

Q: What about the Cmax ([5]; male, 5 ppm in diet) of the same molecule?
A: 12.8 ng/mL

Q: And the AUC(0-t) ([5]; male, 25 ppm in diet)?
A: 4580 ng·h/mL

Q: What about the Cmax ([5]; male, 25 ppm in diet) of the same molecule?
A: 64.9 ng/mL

Q: What about the AUC(0-t) ([5]; male, 100 ppm in diet) of the same molecule?
A: 10100 ng·h/mL

Q: And the Cmax ([5]; male, 100 ppm in diet)?
A: 550 ng/mL

Q: And the IC50 [6]?
A: 11.1 ± 3.12 nM

Q: What about the IC50 [7] of the same molecule?
A: 0.9 ± 0.3 nM

Q: What about the “S-3100-CA detected as major metabolite” value [8] of the same molecule?
A: no less than 80%

Q: What about the “S-3100-CA detected as major metabolite” value [9] of the same molecule?
A: no less than 80%

Q: What about the “Active uptake rate into hepatocytes” value [10] of the same molecule?
A: 3.83 µL/10^6 cells/min

Q: What about the IC50 [11] of the same molecule?
A: 1.5 ± 0.36 nM
